According to ChEMBL document CHEMBL1933013, “Synthesis, SAR, and preliminary mechanistic evaluation of novel antiproliferative N⁶,5'-bis-ureido- and 5'-carbamoyl-N⁶-ureidoadenosine derivatives” (Bioorg Med Chem, 2012):
≈ marks a conversion by molar mass, not a printed value.

Key:
HeLa = experiment: Antiproliferative activity against human HeLa cells after 96 hrs; type: functional, cell-based
Procedure, shortened: (§1)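 Cells in growth medium grown with variable compound concentrations at 37 °C in humidified CO2-controlled atmosphere; incubation 48 h for L1210 and FM3A, 72 h for CEM, 96 h for HeLa. Cell number counted by Coulter counter; IC50 = concentration inhibiting proliferation by 50%.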

L1210 = experiment: Antiproliferative activity against mouse L1210 cells after 48 hrs; type: functional, cell-based; conditions: L1210, 48 h; procedure, shortened: as §1
CCRF-CEM = experiment: Antiproliferative activity against human CEM cells after 72 hrs; type: cell-based; procedure, shortened: as §1
FM3A = experiment: Antiproliferative activity against mouse FM3A cells after 48 hrs; type: functional, cell-based; procedure, shortened: as §1
[1] = target: Epidermal growth factor receptor (Homo sapiens) (UniProt P00533); experiment: Inhibition of EGFR at 10 uM after 1 hr by competitive binding assay
Procedure, shortened: (§2)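 Single-dose competitive binding at 10 μM against immobilized ATP-site ligands (DiscoveRx): phage-tagged or HEK-293-expressed DNA-tagged kinase with ligand-loaded streptavidin magnetic beads in 20% SeaBlock, 0.17× PBS, 0.05% Tween 20, 6 mM DTT, 1 h room temperature with shaking. Beads washed, eluted with 0.5 μM free ligand for 30 min; bound kinase quantified by qPCR as % binding inhibition.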

[2] = target: Serine/threonine-protein kinase DCLK1 (Homo sapiens) (UniProt O15075); experiment: Inhibition of DCLK1 at 10 uM after 1 hr by competitive binding assay; procedure, shortened: as §2
[3] = target: NT-3 growth factor receptor (Homo sapiens) (UniProt Q16288); experiment: Inhibition of NTRK3 at 10 uM after 1 hr by competitive binding assay; procedure, shortened: as §2
[4] = target: Protein kinase C epsilon type (Homo sapiens) (UniProt Q02156); experiment: Inhibition of PRKCE at 10 uM after 1 hr by competitive binding assay; procedure, shortened: as §2
[5] = target: Myosin light chain kinase family member 4 (Homo sapiens) (UniProt Q86YV6); experiment: Inhibition of MYLK4 at 10 uM after 1 hr by competitive binding assay; procedure, shortened: as §2
[6] = target: Tyrosine-protein kinase Blk (Homo sapiens) (UniProt P51451); experiment: Inhibition of Blk at 10 uM after 1 hr by competitive binding assay; procedure, shortened: as §2
[7] = target: T1, Bone morphogenetic protein receptor type-1B (Homo sapiens, UniProt O00238); experiment: Inhibition of BMPR1B at 10 uM after 1 hr by competitive binding assay; procedure, shortened: as §2
[8] = target: MAP kinase-interacting serine/threonine-protein kinase 2 (Homo sapiens) (UniProt Q9HBH9); experiment: Inhibition of MKNK2 at 10 uM after 1 hr by competitive binding assay; procedure, shortened: as §2
[9] = target: Receptor-type tyrosine-protein kinase FLT3 (Homo sapiens) (UniProt P36888); experiment: Inhibition of FLT-3 kinase at 10 uM after 1 hr by competitive binding assay; procedure, shortened: as §2
[10] = target: Homeodomain-interacting protein kinase 1 (Homo sapiens) (UniProt Q86Z02); experiment: Inhibition of HIPK1 at 10 uM after 1 hr by competitive binding assay; procedure, shortened: as §2
[11] = target: Myosin light chain kinase (Homo sapiens) (UniProt Q32MK0); experiment: Inhibition of MYLK3 at 10 uM after 1 hr by competitive binding assay; procedure, shortened: as §2
[12] = target: Tyrosine-protein kinase Tec (Homo sapiens) (UniProt P42680); experiment: Inhibition of TEC at 10 uM after 1 hr by competitive binding assay; procedure, shortened: as §2
[13] = target: Receptor tyrosine-protein kinase erbB-2 (Homo sapiens) (UniProt P04626); experiment: Inhibition of ErbB2 at 10 uM after 1 hr by competitive binding assay; procedure, shortened: as §2
[14] = target: T1, Bone morphogenetic protein receptor type-1B; experiment: Binding affinity to BMPR1B by multi dose competitive binding assay
[15] = target: Tyrosine-protein kinase ABL1 (Homo sapiens) (UniProt P00519); experiment: Inhibition of ABL1 at 10 uM after 1 hr by competitive binding assay; procedure, shortened: as §2
[16] = target: Mitogen-activated protein kinase 11 (Homo sapiens) (UniProt Q15759); experiment: Inhibition of MAPK11 at 10 uM after 1 hr by competitive binding assay; procedure, shortened: as §2
[17] = target: Serine/threonine-protein kinase Nek2 (Homo sapiens) (UniProt P51955); experiment: Inhibition of NEK2 at 10 uM after 1 hr by competitive binding assay; procedure, shortened: as §2
Chain of Serine/threonine-protein kinase Nek2 (Homo sapiens) (P51955 whole entry): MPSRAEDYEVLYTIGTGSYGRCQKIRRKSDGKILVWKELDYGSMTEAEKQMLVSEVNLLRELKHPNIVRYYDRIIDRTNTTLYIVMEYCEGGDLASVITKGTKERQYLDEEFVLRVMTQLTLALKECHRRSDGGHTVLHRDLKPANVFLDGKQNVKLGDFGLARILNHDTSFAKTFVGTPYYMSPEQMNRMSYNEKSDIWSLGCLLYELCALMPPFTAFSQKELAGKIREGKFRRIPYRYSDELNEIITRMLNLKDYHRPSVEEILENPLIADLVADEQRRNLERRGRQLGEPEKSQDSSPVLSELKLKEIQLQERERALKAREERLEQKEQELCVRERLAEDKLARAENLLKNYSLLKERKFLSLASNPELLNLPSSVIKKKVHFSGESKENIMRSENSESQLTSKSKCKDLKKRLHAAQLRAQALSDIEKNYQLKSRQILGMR

T1 sequence (O00238 whole entry): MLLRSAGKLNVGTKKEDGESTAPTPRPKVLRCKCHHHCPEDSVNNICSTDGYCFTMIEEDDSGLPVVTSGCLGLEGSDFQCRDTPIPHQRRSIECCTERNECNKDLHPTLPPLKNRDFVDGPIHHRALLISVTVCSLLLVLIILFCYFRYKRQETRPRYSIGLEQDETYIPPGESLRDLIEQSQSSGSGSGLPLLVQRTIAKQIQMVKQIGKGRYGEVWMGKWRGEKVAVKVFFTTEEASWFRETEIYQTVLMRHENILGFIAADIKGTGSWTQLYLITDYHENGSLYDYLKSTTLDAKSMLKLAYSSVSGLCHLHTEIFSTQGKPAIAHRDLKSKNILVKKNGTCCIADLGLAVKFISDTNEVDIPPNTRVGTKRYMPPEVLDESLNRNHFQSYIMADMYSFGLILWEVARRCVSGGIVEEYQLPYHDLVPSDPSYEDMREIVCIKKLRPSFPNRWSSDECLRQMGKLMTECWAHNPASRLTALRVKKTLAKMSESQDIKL
Chain of Myosin light chain kinase family member 4 (Homo sapiens) (Q86YV6 whole entry): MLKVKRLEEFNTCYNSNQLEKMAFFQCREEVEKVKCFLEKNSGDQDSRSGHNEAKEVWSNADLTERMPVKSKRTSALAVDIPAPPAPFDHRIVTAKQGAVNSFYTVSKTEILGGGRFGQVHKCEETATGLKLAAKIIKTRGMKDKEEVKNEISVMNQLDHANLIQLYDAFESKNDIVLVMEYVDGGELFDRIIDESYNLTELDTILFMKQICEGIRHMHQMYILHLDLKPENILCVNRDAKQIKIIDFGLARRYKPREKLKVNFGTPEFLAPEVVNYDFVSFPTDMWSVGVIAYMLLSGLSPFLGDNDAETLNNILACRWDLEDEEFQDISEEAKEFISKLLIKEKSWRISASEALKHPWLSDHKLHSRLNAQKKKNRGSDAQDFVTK
Chain of Receptor tyrosine-protein kinase erbB-2 (Homo sapiens) (P04626 whole entry): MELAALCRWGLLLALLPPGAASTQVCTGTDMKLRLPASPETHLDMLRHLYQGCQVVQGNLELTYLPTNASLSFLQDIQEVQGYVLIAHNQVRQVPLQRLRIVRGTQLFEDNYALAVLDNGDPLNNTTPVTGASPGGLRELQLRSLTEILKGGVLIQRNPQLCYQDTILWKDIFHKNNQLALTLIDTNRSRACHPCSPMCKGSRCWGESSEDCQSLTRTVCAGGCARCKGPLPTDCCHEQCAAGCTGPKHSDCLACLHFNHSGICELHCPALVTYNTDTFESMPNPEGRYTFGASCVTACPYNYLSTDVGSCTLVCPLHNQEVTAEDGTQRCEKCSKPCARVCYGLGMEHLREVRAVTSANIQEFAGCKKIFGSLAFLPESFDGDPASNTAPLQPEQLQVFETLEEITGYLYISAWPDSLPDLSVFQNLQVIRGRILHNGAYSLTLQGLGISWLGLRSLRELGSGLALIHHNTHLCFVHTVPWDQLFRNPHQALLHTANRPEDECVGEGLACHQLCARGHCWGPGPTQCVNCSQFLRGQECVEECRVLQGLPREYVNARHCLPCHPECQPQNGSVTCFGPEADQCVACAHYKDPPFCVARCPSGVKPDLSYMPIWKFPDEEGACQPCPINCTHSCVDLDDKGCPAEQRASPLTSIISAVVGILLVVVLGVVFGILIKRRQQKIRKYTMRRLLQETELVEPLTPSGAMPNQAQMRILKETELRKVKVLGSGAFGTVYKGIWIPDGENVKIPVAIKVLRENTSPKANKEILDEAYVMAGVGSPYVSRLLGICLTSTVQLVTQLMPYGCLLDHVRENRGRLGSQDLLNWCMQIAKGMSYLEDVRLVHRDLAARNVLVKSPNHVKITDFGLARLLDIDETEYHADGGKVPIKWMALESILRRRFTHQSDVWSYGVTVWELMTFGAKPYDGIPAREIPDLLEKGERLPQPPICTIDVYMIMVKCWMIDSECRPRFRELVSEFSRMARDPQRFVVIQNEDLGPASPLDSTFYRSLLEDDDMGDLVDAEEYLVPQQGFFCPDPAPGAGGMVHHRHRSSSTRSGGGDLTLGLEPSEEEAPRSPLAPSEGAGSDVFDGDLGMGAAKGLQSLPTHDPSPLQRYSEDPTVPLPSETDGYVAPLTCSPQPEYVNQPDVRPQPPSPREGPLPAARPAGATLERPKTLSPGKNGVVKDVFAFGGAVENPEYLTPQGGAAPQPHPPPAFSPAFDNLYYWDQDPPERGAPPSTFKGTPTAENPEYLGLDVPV
Chain of Mitogen-activated protein kinase 11 (Homo sapiens) (Q15759 whole entry): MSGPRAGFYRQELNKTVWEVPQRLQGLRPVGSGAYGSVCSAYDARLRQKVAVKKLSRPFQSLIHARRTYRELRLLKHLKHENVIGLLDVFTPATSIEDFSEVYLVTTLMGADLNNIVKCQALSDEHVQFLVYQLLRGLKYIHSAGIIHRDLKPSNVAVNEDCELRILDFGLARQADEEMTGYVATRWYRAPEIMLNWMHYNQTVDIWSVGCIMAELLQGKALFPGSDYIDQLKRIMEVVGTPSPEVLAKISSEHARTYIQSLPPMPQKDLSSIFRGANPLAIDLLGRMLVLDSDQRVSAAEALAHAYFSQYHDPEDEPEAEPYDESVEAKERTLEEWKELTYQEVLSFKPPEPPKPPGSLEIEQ
Chain of Tyrosine-protein kinase Tec (Homo sapiens) (P42680 whole entry): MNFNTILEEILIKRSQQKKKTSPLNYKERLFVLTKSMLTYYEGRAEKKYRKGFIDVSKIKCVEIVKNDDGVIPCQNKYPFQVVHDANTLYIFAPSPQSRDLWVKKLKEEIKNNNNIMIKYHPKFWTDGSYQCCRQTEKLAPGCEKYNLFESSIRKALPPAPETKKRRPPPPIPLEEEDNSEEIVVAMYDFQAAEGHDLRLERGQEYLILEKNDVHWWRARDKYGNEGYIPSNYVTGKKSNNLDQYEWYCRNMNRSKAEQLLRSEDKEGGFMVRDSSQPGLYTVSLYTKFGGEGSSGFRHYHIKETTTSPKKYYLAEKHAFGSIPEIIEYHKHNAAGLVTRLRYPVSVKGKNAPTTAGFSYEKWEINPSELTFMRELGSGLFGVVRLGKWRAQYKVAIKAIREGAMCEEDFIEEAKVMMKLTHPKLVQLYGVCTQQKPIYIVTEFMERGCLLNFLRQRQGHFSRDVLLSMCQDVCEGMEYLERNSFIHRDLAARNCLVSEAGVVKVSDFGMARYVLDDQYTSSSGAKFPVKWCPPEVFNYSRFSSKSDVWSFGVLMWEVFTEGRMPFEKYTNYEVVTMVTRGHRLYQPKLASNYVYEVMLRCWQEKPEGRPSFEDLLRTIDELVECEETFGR
Chain of Receptor-type tyrosine-protein kinase FLT3 (Homo sapiens) (P36888 whole entry): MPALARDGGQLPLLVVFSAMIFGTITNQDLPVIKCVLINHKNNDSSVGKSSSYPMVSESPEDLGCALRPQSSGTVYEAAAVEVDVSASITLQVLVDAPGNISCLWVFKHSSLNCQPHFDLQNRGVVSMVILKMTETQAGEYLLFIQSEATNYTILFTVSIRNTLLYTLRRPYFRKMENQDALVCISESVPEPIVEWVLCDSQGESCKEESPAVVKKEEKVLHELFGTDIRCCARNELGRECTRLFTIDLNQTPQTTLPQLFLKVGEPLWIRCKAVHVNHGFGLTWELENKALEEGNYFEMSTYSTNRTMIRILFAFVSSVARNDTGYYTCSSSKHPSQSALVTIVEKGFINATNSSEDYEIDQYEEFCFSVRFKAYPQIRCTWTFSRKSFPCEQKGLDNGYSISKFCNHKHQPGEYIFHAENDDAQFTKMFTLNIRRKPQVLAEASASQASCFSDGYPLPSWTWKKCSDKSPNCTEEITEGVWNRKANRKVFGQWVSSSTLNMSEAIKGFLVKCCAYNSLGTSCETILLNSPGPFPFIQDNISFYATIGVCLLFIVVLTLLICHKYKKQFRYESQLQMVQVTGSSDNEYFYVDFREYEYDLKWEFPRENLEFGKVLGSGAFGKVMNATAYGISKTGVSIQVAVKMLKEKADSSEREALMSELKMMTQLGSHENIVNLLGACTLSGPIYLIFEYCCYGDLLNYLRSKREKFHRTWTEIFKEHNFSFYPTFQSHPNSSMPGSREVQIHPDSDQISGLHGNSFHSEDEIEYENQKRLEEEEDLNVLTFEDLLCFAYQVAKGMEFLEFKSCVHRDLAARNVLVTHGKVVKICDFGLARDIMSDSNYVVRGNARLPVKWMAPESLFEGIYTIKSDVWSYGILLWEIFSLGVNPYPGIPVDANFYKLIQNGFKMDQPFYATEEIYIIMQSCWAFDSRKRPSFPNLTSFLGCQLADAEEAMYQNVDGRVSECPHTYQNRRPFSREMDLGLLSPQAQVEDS
Chain of MAP kinase-interacting serine/threonine-protein kinase 2 (Homo sapiens) (Q9HBH9 whole entry, looked up): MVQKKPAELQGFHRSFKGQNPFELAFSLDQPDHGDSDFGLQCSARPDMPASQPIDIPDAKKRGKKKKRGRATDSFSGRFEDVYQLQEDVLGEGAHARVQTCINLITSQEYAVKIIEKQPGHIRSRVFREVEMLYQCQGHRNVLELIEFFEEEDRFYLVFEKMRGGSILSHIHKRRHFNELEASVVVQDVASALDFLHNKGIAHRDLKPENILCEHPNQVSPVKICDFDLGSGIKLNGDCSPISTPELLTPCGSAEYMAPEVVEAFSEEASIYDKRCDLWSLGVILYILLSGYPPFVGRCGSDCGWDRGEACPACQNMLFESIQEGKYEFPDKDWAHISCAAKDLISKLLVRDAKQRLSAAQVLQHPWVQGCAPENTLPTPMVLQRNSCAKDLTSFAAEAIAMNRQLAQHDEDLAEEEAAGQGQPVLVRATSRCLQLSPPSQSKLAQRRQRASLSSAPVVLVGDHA

SMILES	IC50 (HeLa) [µg/mL]	IC50 (L1210) [µg/mL]	IC50 (CCRF-CEM) [µg/mL]	IC50 (FM3A) [µg/mL]	also measured
CNC(=O)OC[C@H]1O[C@@H](n2cnc3c(NC(=O)Nc4ccc([N+](=O)[O-])cc4)ncnc32)[C@H](O[Si](C)(C)C(C)(C)C)[C@@H]1O[Si](C)(C)C(C)(C)C	1.5 (≈ 2.09 µM)	7.7 (≈ 10.7 µM)	15 (≈ 20.9 µM)	24 (≈ 33.5 µM)	–
CCCNC(=O)Nc1ncnc2c1ncn2[C@@H]1O[C@H](COC(=O)NC)[C@@H](O[Si](C)(C)C(C)(C)C)[C@H]1O[Si](C)(C)C(C)(C)C	55 (≈ 86.2 µM)	18 (≈ 28.2 µM)	59 (≈ 92.5 µM)	23 (≈ 36.1 µM)	–
CNC(=O)OC[C@H]1O[C@@H](n2cnc3c(NC(=O)Nc4ccc(Cl)cc4)ncnc32)[C@H](O[Si](C)(C)C(C)(C)C)[C@@H]1O[Si](C)(C)C(C)(C)C	> 200	> 200	> 200	> 200	–
CNC(=O)NC[C@H]1O[C@@H](n2cnc3c(NC(=O)Nc4ccc(I)cc4)ncnc32)[C@H](O[Si](C)(C)C(C)(C)C)[C@@H]1O[Si](C)(C)C(C)(C)C	18 (≈ 22.6 µM)	43 (≈ 54 µM)	68 (≈ 85.3 µM)	–	–
CNC(=O)NC[C@H]1O[C@@H](n2cnc3c(NC(=O)Nc4ccc(Cl)cc4)ncnc32)[C@H](O[Si](C)(C)C(C)(C)C)[C@@H]1O[Si](C)(C)C(C)(C)C	3.4 (≈ 4.82 µM)	5.6 (≈ 7.94 µM)	14 (≈ 19.8 µM)	33 (≈ 46.8 µM)	–
CNC(=O)OC[C@H]1O[C@@H](n2cnc3c(NC(=O)Nc4ccc(I)cc4)ncnc32)[C@H](O[Si](C)(C)C(C)(C)C)[C@@H]1O[Si](C)(C)C(C)(C)C	143 (≈ 179 µM)	> 200	≥ 200	> 200	–
CNC(=O)OC[C@H]1O[C@@H](n2cnc3c(NC(=O)NC4CCCCC4)ncnc32)[C@H](O[Si](C)(C)C(C)(C)C)[C@@H]1O[Si](C)(C)C(C)(C)C	69 (≈ 102 µM)	74 (≈ 109 µM)	175 (≈ 258 µM)	> 200	–
CCCCCCNC(=O)Nc1ncnc2c1ncn2[C@@H]1O[C@H](CNC(=O)NC)[C@@H](O[Si](C)(C)C(C)(C)C)[C@H]1O[Si](C)(C)C(C)(C)C	74 (≈ 109 µM)	74 (≈ 109 µM)	68 (≈ 100 µM)	–	–
CCCCCCNC(=O)Nc1ncnc2c1ncn2[C@@H]1O[C@H](COC(=O)NC)[C@@H](O[Si](C)(C)C(C)(C)C)[C@H]1O[Si](C)(C)C(C)(C)C	88 (≈ 129 µM)	> 200	175 (≈ 257 µM)	> 200	–
CNC(=O)NC[C@H]1O[C@@H](n2cnc3c(NC(=O)NC4CCCCC4)ncnc32)[C@H](O[Si](C)(C)C(C)(C)C)[C@@H]1O[Si](C)(C)C(C)(C)C	11 (≈ 16.2 µM)	20 (≈ 29.5 µM)	5.2 (≈ 7.68 µM)	8.4 (≈ 12.4 µM)	–
CNC(=O)NC[C@H]1O[C@@H](n2cnc3c(NC(=O)Nc4ccccc4)ncnc32)[C@H](O)[C@@H]1O	–	–	–	–	inhibition [1]: 31%; inhibition [2]: 41%; inhibition [3]: 40%; inhibition [4]: 38%; inhibition [5]: 38%; inhibition [6]: 32%; inhibition [7]: 45%; inhibition [8]: 37%; inhibition [9]: 33%; inhibition [10]: 30%; inhibition [11]: 43%; inhibition [12]: 37%; inhibition [13]: 35%; Kd [14]: 11.5 µM; inhibition [15]: 30%; inhibition [16]: 37%; inhibition [17]: 33%
